The values below come from ChEMBL document CHEMBL5678802, “Small-molecule p21-activated kinase inhibitor PF-3758309 is a potent inhibitor of oncogenic signaling and tumor growth” (Proc Natl Acad Sci U S A, 2010).

Activity calls are given as the source filed them. The calls are words filed in the database; no cut-off is given here.

One test concerns HuP-T4. As to the kind of experiment: Antiproliferative activity against human HuP-T4 cells assessed as inhibition of cell proliferation incubated for 3 days by CellTiter-Glo Luminescent Cell Viability Assay. Format: functional, cell-based. Particulars: HuP-T4, 72 h. The method in brief:
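Cancer cell lines seeded in 384-well plates on day 1; compound added on day 2 and left for 3 days. On day 5 all medium was aspirated, and viable cells were quantified by CellTiter-Glo luminescence, which measures cellular ATP. Dose-dependent effects on proliferation were determined.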
(Cellular ATP, detected with luciferase, serves as a proxy for viable cell number.)

The subject of a further test is COLO 320DM. Kind of test: Inhibition of anchorage independent cell growth in human COLO 320DM cells incubated for 6 days by Alamar blue reagent based fluorescence plate reader analysis. The settings on record: 144 h. In kind it is functional.
In test [1] the test system is HCT-116. As to the kind of experiment: Antitumor activity against human HCT-116 cells xenografted in nude mouse assessed as inhibition of [3H]FLT uptake at 25 mg/kg, po administered once a day for 2 day and measured after 2 hrs post [3H]FLT administration by scintillation counter analysis relative to control. In kind it is functional. Particulars: HCT-116, 48 h. A digest of the protocol: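 HCT116 xenograft mice (tumors 300–350 mm3, n = 5 per group) received oral vehicle or compound, with harvests on days 2, 3 and 6. Isoflurane-anesthetized mice were given [3H]FLT (15 nCi/g, i.p.) 2 h before killing. Tumor and liver were weighed, solubilized and scintillation-counted. SUV = C/(ID/W), and uptake is reported as the tumor-to-liver SUV ratio.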
Background: In xenograft studies the graft and the host belong to different species.

Another test has as its system Panc1005. As to the kind of experiment: Antiproliferative activity against human Panc1005 cells assessed as inhibition of cell proliferation incubated for 3 days by CellTiter-Glo Luminescent Cell Viability Assay. In kind it is functional, cell-based. The settings on record: Panc1005, 72 h. The method in brief: (§1)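 Cells of each line were plated in 384-well plates on day 1 and exposed to compound from day 2 for 3 days. On day 5 all medium was aspirated. Viable cell number was read by CellTiter-Glo luminescence, which quantifies cellular ATP.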

The next test concerns NCI-H1299. As to the kind of experiment: Inhibition of anchorage independent cell growth in human NCI-H1299 cells incubated for 6 days by Alamar blue reagent based fluorescence plate reader analysis. The settings on record: NCI-H1299, 144 h. Format: functional. For orientation: The colour change of resazurin is a common sign of viable cells or microbes.
A further test has as its system NCI-H1770. As to the kind of experiment: Inhibition of anchorage independent cell growth in human NCI-H1770 cells incubated for 6 days by Alamar blue reagent based fluorescence plate reader analysis. Format: functional. The settings on record: NCI-H1770, 144 h.
A further test concerns NCI-H1734. As to the kind of experiment: Antiproliferative activity against human NCI-H1734 cells assessed as inhibition of cell proliferation incubated for 3 days by CellTiter-Glo Luminescent Cell Viability Assay. In kind it is functional, cell-based. The settings on record: NCI-H1734, 72 h. The method in brief:
as §1

Test [2] addresses T1, Receptor-type tyrosine-protein kinase FLT3 (Homo sapiens, UniProt P36888).
T1 sequence (P36888 whole entry): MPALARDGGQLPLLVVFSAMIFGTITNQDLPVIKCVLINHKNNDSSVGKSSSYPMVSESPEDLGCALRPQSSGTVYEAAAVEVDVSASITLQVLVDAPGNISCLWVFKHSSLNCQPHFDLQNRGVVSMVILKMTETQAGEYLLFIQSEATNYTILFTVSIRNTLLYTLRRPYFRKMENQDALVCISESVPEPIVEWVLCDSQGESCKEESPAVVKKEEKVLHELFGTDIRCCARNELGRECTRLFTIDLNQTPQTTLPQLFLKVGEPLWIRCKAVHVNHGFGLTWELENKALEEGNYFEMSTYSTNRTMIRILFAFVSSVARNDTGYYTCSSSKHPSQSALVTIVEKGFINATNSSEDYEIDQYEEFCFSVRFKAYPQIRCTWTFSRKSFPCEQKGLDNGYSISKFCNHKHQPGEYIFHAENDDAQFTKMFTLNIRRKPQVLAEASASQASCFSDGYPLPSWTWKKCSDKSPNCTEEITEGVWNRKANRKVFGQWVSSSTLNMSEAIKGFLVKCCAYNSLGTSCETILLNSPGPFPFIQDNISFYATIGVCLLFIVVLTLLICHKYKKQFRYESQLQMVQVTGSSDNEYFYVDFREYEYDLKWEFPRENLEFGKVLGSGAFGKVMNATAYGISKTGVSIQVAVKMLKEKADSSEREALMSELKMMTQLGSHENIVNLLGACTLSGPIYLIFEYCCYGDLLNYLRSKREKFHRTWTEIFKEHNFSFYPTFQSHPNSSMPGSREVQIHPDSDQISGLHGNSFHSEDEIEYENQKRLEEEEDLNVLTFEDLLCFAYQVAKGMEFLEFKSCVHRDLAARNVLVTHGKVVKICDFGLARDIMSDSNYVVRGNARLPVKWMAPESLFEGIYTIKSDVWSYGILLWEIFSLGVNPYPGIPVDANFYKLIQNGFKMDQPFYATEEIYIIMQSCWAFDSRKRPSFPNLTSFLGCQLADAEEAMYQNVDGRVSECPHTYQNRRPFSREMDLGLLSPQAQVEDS
Kind of test: Inhibition of human FLT3 assessed as inhibition constant in presence of ATP.

Test [3] concerns the target Tyrosine-protein kinase Fyn (Homo sapiens, UniProt P06241). As to the kind of experiment: Inhibition of human FYN in presence of ATP.
For test [4], the target named is Protein kinase C gamma type (Homo sapiens, UniProt P05129). As to the kind of experiment: Inhibition of human PKCgamma in presence of ATP relative to control. Particulars: concentration not given here.
For the next test, the system named is COLO 205. Kind of test: Antitumor activity against human COLO 205 cells xenografted in nude mouse assessed as tumor growth inhibition at 20 mg/kg, po administered once daily for 9 to 18 days relative to control. In kind it is functional. The settings on record: time 9-18 day, read-out: TGI. A digest of the protocol: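 Tumor cells were implanted s.c. into the right flank of female nu/nu nude mice aged 6–8 weeks. Animals were randomized into treatment groups once tumors were established (example: day 8 postimplant, about 170 mm3, animals >22 g). Compound in 0.5% methylcellulose was given by oral gavage. Tumors were measured with calipers two to three times per week.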

Test [5] deals with Serine/threonine-protein kinase PAK 6 (Homo sapiens, UniProt Q9NQU5). As to the kind of experiment: Inhibition of PAK6 (unknown origin) using EVPRRKSLVGTPYWM peptide as substrate assessed as inhibition constant in presence of ATP by biochemical assay. The method in brief: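 PAK6 kinase domain activity coupled to NADH oxidation via pyruvate kinase/lactate dehydrogenase (2 mM phosphoenolpyruvate, 0.33 mM NADH, 15 units/mL each PK and LDH) in 50 mM Hepes pH 7.5, 1 mM DTT, 5 mM MgCl2, 0.5 mM peptide 7, 0.072 mM ATP. Initial rates by linear least-squares regression; Ki from competitive or tight-binding inhibition fits.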
Sequence of Serine/threonine-protein kinase PAK 6 (Q9NQU5 whole entry, the tested form may be a part): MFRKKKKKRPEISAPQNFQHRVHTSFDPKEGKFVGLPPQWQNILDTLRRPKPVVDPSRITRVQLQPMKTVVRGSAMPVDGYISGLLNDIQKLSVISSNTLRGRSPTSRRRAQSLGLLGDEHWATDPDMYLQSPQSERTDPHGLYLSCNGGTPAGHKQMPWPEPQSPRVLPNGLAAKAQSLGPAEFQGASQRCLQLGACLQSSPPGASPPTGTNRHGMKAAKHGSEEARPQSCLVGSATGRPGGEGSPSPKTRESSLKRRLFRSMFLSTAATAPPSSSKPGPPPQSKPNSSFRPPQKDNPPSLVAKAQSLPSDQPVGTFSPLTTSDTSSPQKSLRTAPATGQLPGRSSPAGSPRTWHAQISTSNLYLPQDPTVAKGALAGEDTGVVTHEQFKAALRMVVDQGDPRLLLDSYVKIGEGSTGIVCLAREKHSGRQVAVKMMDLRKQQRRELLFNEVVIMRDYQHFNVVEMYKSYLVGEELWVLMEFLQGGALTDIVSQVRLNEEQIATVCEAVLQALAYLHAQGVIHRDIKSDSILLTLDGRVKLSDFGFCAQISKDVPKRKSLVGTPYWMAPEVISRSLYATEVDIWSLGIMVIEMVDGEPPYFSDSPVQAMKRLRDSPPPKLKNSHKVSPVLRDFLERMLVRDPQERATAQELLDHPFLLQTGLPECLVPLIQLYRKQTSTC

In a further test the test system is M24met. Kind of test: Antitumor activity against human M24met cells xenografted in nude mouse assessed as tumor growth inhibition at 25 mg/kg, po administered once daily for 9 to 18 days relative to control. In kind it is functional. Particulars: time 9-18 day, read-out: TGI.
Test [6] has as its system HCT-116. As to the kind of experiment: Antitumor activity against human HCT-116 cells xenografted in nude mouse assessed as reduction in PKCalpha phosphorylation at S569 residue at 15 to 150 mg/kg/day administered via pump for 18 hrs by Reverse-Phase protein array analysis. Format: functional, organism-based. The settings on record: dose 15-150 mg/kg/day.
In a further test the test system is NCI-H716. As to the kind of experiment: Antiproliferative activity against human NCI-H716 cells assessed as inhibition of cell proliferation incubated for 3 days by CellTiter-Glo Luminescent Cell Viability Assay. In kind it is functional, cell-based. Particulars: NCI-H716, 72 h. The method in brief:
as §1

A short description of test [7]: Inhibition of YFP/YFP variant coding sequence fused PAK4/cofilin (unknown origin) expressed in HEK293 cells incubated for 8 to 24 hrs by fluorescence based analysis. In kind it is cell-based, Homo sapiens.

Sequence of Tyrosine-protein kinase Fyn (P06241 whole entry): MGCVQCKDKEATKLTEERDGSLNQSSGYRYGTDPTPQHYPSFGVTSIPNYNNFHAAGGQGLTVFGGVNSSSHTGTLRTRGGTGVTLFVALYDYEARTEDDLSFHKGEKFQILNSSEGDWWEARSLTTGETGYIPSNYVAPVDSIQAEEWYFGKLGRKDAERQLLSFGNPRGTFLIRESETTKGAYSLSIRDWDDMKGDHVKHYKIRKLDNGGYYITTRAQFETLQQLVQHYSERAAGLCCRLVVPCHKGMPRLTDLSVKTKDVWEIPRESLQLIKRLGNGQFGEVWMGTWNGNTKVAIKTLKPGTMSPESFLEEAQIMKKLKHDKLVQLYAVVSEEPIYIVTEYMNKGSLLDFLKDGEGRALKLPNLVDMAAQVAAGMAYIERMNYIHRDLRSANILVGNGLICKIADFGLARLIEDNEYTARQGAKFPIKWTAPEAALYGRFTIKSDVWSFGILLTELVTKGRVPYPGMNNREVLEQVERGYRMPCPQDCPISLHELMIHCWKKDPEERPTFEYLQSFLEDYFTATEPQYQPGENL

`Cc1nc(Nc2n[nH]c3c2CN(C(=O)N[C@H](CN(C)C)c2ccccc2)C3(C)C)c2sccc2n1` [PF-03758309]: the half-maximal inhibitory concentration (IC50) with HuP-T4 worked out at 0.231 µM; in the test with COLO 320DM it was 0.373 µM; with Panc1005 it was 0.067 µM; with NCI-H1299, 0.007 µM; with NCI-H1770 it was 0.00184 µM; in the test on NCI-H1734, 0.0041 µM. In addition, the figures for the IC50 (in test [3]; in the test on NCI-H716; in [7]) were 0.046 µM, 0.011 µM and 0.0104 µM, respectively. For the same molecule, the inhibition in vivo at 25 mg/kg in the test on HCT-116 [1] is 35.3%; with M24met, 85%. Besides, the Ki in [2] was 0.081 µM; in test [5], 0.0171 µM. Moreover, the inhibition in test [4] is 92%. The inhibition in vivo at 20 mg/kg in the test with COLO 205 was 106%. Also, the outcome with HCT-116 [6] was Active.

A word on the IC50: it is the midpoint of a concentration-inhibition curve. As usually defined, the Ki is the equilibrium dissociation constant of an inhibitor or competing ligand from its target. What is called inhibition is the percentage by which the read-out fell short of the control.
